Measured values reported in ChEMBL document CHEMBL1152850, “Efficient inhibition of the Alzheimer's disease beta-secretase by membrane targeting” (Science, 2008).
One block for each compound: values may come before it. Activity calls are given as the source filed them. No cut-off for these calls is given here. Square brackets hold non-standard residues; d marks the D form. Peptide text beside a SMILES is read from it. * marks the point of attachment. Piperazinyl(4-RhodamineB) = CCN(CC)c1ccc2c(-c3ccccc3C(=O)N3CCN(*)CC3)c3ccc(=[N+](CC)CC)cc-3oc2c1; X4 = CC(C)CCC[C@@H](C)[C@H]1CC[C@H]2[C@@H]3CC[C@H]4C[C@@H](OCC(=O)*)CC[C@]4(C)[C@H]3CC[C@]12C; X1 = CC(C)CCC[C@@H](C)[C@H]1CC[C@H]2[C@@H]3CCC4C[C@@H](O*)CC[C@]4(C)[C@H]3CC[C@]12C; Sta = CC(C)C[C@H](N)[C@@H](O)CC(=O)O; PEG4 = NCCOCCOCCOCCOCCC(=O)O; PEG3 = NCCOCCOCCOCCC(=O)O; X3 = CCCCCCCCCCCCCCCCO*; X2 = CCCCCCCCCCCCCCO*; βAla = NCCC(=O)O

How the values were obtained:
[1] = molecular target: Beta-secretase 1 (Homo sapiens) (UniProt P56817); experiment: Inhibition of BACE1 mediated APP cleavage in human HeLa cells expressing swAPP at 20 nM after 4 hrs; type: cell-based
Beta-secretase 1 (Homo sapiens), sequence (P56817 whole entry, the tested form may be a part): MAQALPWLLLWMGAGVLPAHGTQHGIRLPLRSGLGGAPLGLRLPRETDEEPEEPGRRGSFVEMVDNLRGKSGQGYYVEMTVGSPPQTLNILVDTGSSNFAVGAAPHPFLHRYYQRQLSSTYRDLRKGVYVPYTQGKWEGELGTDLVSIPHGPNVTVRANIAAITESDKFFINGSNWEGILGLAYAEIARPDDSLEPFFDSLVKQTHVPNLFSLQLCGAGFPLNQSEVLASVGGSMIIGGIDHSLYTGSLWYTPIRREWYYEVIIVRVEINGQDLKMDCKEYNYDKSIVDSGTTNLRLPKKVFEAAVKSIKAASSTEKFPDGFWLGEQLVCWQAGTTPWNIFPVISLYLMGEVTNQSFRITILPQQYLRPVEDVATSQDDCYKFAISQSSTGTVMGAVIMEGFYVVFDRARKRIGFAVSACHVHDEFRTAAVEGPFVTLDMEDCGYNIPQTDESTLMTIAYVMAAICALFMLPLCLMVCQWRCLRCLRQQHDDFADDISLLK
Summary of the method: (§1)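 HeLa-swAPP cells incubated with compounds at 20 nM or 200 nM for 4 hours; harvested medium assayed for sAPPβ and expressed as percent inhibition of β cleavage, mean ± SD.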

[2] = molecular target: Beta-secretase 1 (Homo sapiens) (UniProt P56817); experiment: Inhibition of BACE1 mediated APP cleavage in human HeLa cells expressing swAPP at 200 nM after 4 hrs; type: cell-based; summary of the method: as §1
[3] = molecular target: Beta-secretase 1 (Homo sapiens) (UniProt P56817); experiment: Inhibition of BACE1 mediated APP cleavage in human HeLa cells expressing swAPP at 200 nM by electrochemiluminescence assay; type: cell-based
Mus musculus = experiment: Reduction in amyloid beta production in transgenic swAPP/PSDE9 mouse expressing APP KM670/671NL mutant and presenilin-1 […] at 10 mM dosed stereotaxically into hippocampus after 4 hrs; type: functional, organism-based
Summary of the method: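 APPsw/PSΔE9 transgenic mice given a stereotaxic injection into the hippocampus, with DMSO as solvent control; hippocampal Aβ measured 4 hours later. Means ± SD, Student t test.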

[4] = molecular target: Beta-secretase 1 (Homo sapiens) (UniProt P56817); experiment: Inhibition of BACE1 mediated APP cleavage in human HeLa cells expressing swAPP assessed as as beta cleaved ectodomain of APP level; type: cell-based
[5] = molecular target: Beta-secretase 1 (Mus musculus) (UniProt P56818); experiment: Inhibition of BACE1 mediated APP cleavage in mouse N2a cells expressing swAPP by electrochemiluminescence assay; type: cell-based
Beta-secretase 1 (Mus musculus), sequence (P56818 whole entry, the tested form may be a part): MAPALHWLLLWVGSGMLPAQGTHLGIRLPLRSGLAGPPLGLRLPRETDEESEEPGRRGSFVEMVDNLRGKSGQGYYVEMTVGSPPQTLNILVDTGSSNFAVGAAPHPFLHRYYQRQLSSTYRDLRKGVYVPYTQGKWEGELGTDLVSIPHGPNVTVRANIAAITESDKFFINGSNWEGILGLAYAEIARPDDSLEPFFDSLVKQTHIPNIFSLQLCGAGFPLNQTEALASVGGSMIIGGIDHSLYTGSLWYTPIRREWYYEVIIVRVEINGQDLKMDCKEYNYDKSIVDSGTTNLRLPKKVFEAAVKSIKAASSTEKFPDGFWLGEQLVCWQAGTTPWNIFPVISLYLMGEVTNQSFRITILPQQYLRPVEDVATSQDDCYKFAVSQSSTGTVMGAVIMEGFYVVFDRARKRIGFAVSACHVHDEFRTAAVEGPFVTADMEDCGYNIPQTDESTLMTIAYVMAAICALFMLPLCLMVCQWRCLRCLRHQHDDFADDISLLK

[6] = molecular target: Beta-secretase 1 (Homo sapiens) (UniProt P56817); experiment: Inhibition of BACE1 ectodomain relative to control
[7] = molecular target: Beta-secretase 1 (Homo sapiens) (UniProt P56817); experiment: Inhibition of BACE1 mediated APP cleavage in human HeLa cells expressing swAPP at 2 uM after 4 hrs by immunoblot; type: cell-based
[8] = molecular target: Beta-secretase 1 (Homo sapiens) (UniProt P56817); experiment: Inhibition of BACE1 mediated APP cleavage in human HeLa cells expressing swAPP assessed as as beta cleaved ectodomain of APP level using rhodamine-labeled compound at 2 uM; type: cell-based
Summary of the method: (§2)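 Rhodamine-labeled inhibitors at 2 μM on HeLa-swAPP cells; medium analyzed by ECL for sAPPβ and Aβ40, with viability (percent survival). Means ± SD, representative of three independent experiments.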

HeLa [9] = experiment: Increase in alpha secretase mediated APP cleavage in human HeLa cells expressing swAPP assessed as alpha cleaved ectodomain of APP at 200 nM by electrochemiluminescence assay; type: cell-based
HeLa [10] = experiment: Increase in alpha secretase mediated APP cleavage in human HeLa cells expressing swAPP at 2 uM after 4 hrs by immunoblot; type: cell-based
Drosophila [11] = experiment: Reduction on lethality of Drosophila w:actin-GAL4/Cyo;UASDPsn/Tm3 flies expressing presenilin mutant assessed as increase in survival by measuring eclosion numbers 4 mM dosed in diet; type: functional, organism-based
Drosophila [12] = experiment: Reduction on lethality of Drosophila UAS-APP/UAS-APP; UAS-BACE523/UAS-BACE523 flies expressing BACE mutant assessed as increase in survival by measuring eclosion numbers 4 mM dosed in diet; type: functional, organism-based
[13] = molecular target: Beta-secretase 1 (Homo sapiens) (UniProt P56817); experiment: Inhibition of BACE1 mediated APP cleavage in human HeLa cells expressing swAPP assessed as amyloid beta production using rhodamine-labeled compound at 2 uM; type: cell-based; summary of the method: as §2
[14] = molecular target: Beta-secretase 1 (Homo sapiens) (UniProt P56817); experiment: Inhibition of BACE1 mediated APP cleavage in human HeLa cells expressing swAPP assessed as beta cleaved ectodomain of APP level using rhodamine-labeled compound at 0.1 mM; type: cell-based
Summary of the method: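 HeLa-swAPP cells treated with a range of concentrations of the sterol-linked inhibitor; β-cleaved ectodomain detected by immunostaining and imaging, nuclei counterstained with DAPI.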

[15] = molecular target: Beta-secretase 1 (Homo sapiens) (UniProt P56817); experiment: Inhibition of BACE1 mediated APP cleavage in human HeLa cells expressing swAPP assessed as amyloid beta production at 2 uM after 4 hrs by immunoblot; type: cell-based

inhibition [1]: Active
inhibition [2]: Active
Structure (SMILES): CCCCCCCCCCCCCCOC(=O)C[C@H](NC(=O)CCOCCOCCOCCOCCNC(=O)CCOCCOCCOCCNC(=O)CCOCCOCCOCCOCCNC(=O)CCOCCOCCOCCNC(=O)CCOCCOCCOCCOCCNC(=O)[C@H](Cc1ccccc1)NC(=O)[C@H](CCC(=O)O)NC(=O)[C@H](C)NC(=O)[C@@H](NC(=O)C[C@H](O)[C@H](CC(C)C)NC(=O)[C@H](CC(N)=O)NC(=O)[C@@H](NC(=O)[C@@H](N)CCC(=O)O)C(C)C)C(C)C)C(N)=O (H-EVN[Sta]VAEF[PEG4][PEG3][PEG4][PEG3][PEG4]D(X2)-NH2)

inhibition [3]: inactive
Structure (SMILES): CCN(CC)c1ccc2c(-c3ccccc3C(=O)N3CCN(C(=O)CC[C@H](NC(=O)CCNC(=O)[C@H](CCCN=C(N)N)NC(=O)[C@H](CCCN=C(N)N)NC(=O)CO[C@H]4CC[C@@]5(C)[C@@H](CC[C@@H]6[C@@H]5CC[C@]5(C)[C@@H]([C@H](C)CCCC(C)C)CC[C@@H]65)C4)C(=O)NCCC(=O)NCC(=O)N[C@@H](CCC(=O)O)C(=O)N[C@H](C(=O)N[C@@H](CC(N)=O)C(=O)N[C@@H](CC(C)C)[C@@H](O)CC(=O)N[C@H](C(=O)N[C@@H](C)C(=O)N[C@@H](CCC(=O)O)C(=O)N[C@@H](Cc4ccccc4)C(N)=O)C(C)C)C(C)C)CC3)c3ccc(=[N+](CC)CC)cc-3oc2c1 (X4-RR[βAla]E(Piperazinyl(4-RhodamineB))[βAla]GEVN[Sta]VAEF-NH2)

inhibition [7]: Active
inhibition [8]: Active
inhibition [5]: Active
inhibition [13]: Active
inhibition [14]: Active
inhibition [15]: Active
Structure (SMILES): CC(C)CCC[C@@H](C)[C@H]1CC[C@H]2[C@@H]3CCC4C[C@@H](OC(=O)C[C@H](NC(=O)CCOCCOCCOCCOCCNC(=O)CCOCCOCCOCCNC(=O)CCOCCOCCOCCOCCNC(=O)CCOCCOCCOCCNC(=O)CCOCCOCCOCCOCCNC(=O)[C@H](Cc5ccccc5)NC(=O)[C@H](CCC(=O)O)NC(=O)[C@H](C)NC(=O)[C@@H](NC(=O)C[C@H](O)[C@H](CC(C)C)NC(=O)[C@H](CC(N)=O)NC(=O)[C@@H](NC(=O)[C@@H](N)CCC(=O)O)C(C)C)C(C)C)C(N)=O)CC[C@]4(C)[C@H]3CC[C@]12C (stereo partly specified) (H-EVN[Sta]VAEF[PEG4][PEG3][PEG4][PEG3][PEG4]D(X1)-NH2)
Activity (Mus musculus): Active
inhibition (HeLa [9]): Active
inhibition (HeLa [10]): Active
inhibition (Drosophila [11]): Active
inhibition (Drosophila [12]): Active

Continued, compound first:

Structure (SMILES): CC(C)C[C@H](NC(=O)[C@H](CC(N)=O)NC(=O)[C@@H](NC(=O)[C@@H](N)CCC(=O)O)C(C)C)[C@@H](O)CC(=O)N[C@H](C(=O)N[C@@H](C)C(=O)N[C@@H](CCC(=O)O)C(=O)N[C@@H](Cc1ccccc1)C(=O)NCCOCCOCCOCCOCCC(=O)NCCOCCOCCOCCC(=O)NCCOCCOCCOCCOCCC(=O)NCCOCCOCCOCCC(=O)NCCOCCOCCOCCOCCC(N)=O)C(C)C (H-EVN[Sta]VAEF[PEG4][PEG3][PEG4][PEG3][PEG4]-NH2)
inhibition [3]: inactive

Structure (SMILES): CC(C)C[C@H](NC(=O)[C@H](CC(N)=O)NC(=O)[C@@H](NC(=O)[C@@H](N)CCC(=O)O)C(C)C)[C@@H](O)CC(=O)N[C@H](C(=O)N[C@@H](C)C(=O)N[C@@H](CCC(=O)O)C(=O)N[C@@H](Cc1ccccc1)C(N)=O)C(C)C (HELM PEPTIDE1{E.V.N.[CC(C)C[C@H](N[*:1])[C@@H](O)CC(=O)[*:2]].V.A.E.F.[am]}$$$$V2.0)
inhibition (Mus musculus): inactive
inhibition [4]: inactive
inhibition [5]: inactive
inhibition [6]: Active

Structure (SMILES): CCCCCCCCCCCCCCCCOC(=O)C[C@H](NC(=O)CCOCCOCCOCCOCCNC(=O)CCOCCOCCOCCNC(=O)CCOCCOCCOCCOCCNC(=O)CCOCCOCCOCCNC(=O)CCOCCOCCOCCOCCNC(=O)[C@H](Cc1ccccc1)NC(=O)[C@H](CCC(=O)O)NC(=O)[C@H](C)NC(=O)[C@@H](NC(=O)C[C@H](O)[C@H](CC(C)C)NC(=O)[C@H](CC(N)=O)NC(=O)[C@@H](NC(=O)[C@@H](N)CCC(=O)O)C(C)C)C(C)C)C(N)=O (H-EVN[Sta]VAEF[PEG4][PEG3][PEG4][PEG3][PEG4]D(X3)-NH2)
inhibition [1]: Active
inhibition [2]: Active
